Columns and labels:
[1] = target: T1, Histamine H3 receptor (Cavia porcellus, UniProt Q9JI35); experiment: pD2 values against H3 receptor of guinea pig jejunum were determined.; assay type: tissue-based
Outline: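 Isolated guinea pig jejunum segments, electrically stimulated so that endogenous acetylcholine release evokes contractile twitches. Cumulative concentrations of the compound were added, and the concentration-dependent inhibition of the evoked twitches gave a concentration–response curve. Tissue from at least four animals was used, each tested in triplicate. Student's t-test, with p < 0.05 taken as significant.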

[2] = target: Histamine H3 receptor (Cavia porcellus) (UniProt Q9JI35); conditions: Ileum
[3] = target: T1, Histamine H3 receptor; experiment: Tested in vitro for antagonist activity against H3 receptor of guinea pig jejunum.; assay type: functional, tissue-based; conditions: read-out: pA2 (converted)
Outline: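 Isolated guinea pig jejunum segments were electrically stimulated, giving twitches from endogenous acetylcholine release. Antagonism was tested against cumulative (R)-α-methylhistamine concentration–response curves, using at least three antagonist concentrations. pA2 was the negative log of the Schild plot abscissal intercept. Tissues came from at least four animals, tested in triplicate; Student's t-test, p < 0.05.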

[4] = target: T2, Histamine H1 receptor (Cavia porcellus, UniProt P31389); experiment: Binding affinity against H1 receptor of guinea pig by the displacement of [3H]mepyramine, bound to membranes of CHO cells; assay type: cell membranes
Outline: (§1)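 Displacement of [3H]mepyramine from membranes of CHO cells expressing guinea pig H1 receptors. At least three independent experiments, each performed in triplicate.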

[5] = target: T3, Histamine H2 receptor (Homo sapiens, UniProt P25021); experiment: Binding affinity against human H2 receptor by the displacement of [125I]iodoaminopotentidine, bound to membranes of CHO cells.; assay type: cell membranes
[6] = target: T1, Histamine H3 receptor; experiment: pA2 values against H3 receptor of guinea pig ileum were determined.; assay type: tissue-based; conditions: read-out: pA2 (converted)
[7] = target: T2, Histamine H1 receptor; experiment: Binding affinity for H1 receptor of guinea pig by the displacement of [3H]mepyramine, bound to membranes of CHO cells; assay type: cell membranes; outline: as §1
[8] = target: T3, Histamine H2 receptor; experiment: Binding affinity against human H2 receptor by the displacement of [125I]iodoaminopotentidine bound to membranes of CHO cells.; assay type: cell membranes
Outline: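 Displacement of [125I]iodoaminopotentidine from membranes of CHO cells expressing human H2 receptors. At least three independent experiments, each performed in triplicate.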

[9] = target: Histamine H3 receptor (Cavia porcellus) (UniProt Q9JI35); conditions: Jejunum

T2 sequence (P31389 whole entry): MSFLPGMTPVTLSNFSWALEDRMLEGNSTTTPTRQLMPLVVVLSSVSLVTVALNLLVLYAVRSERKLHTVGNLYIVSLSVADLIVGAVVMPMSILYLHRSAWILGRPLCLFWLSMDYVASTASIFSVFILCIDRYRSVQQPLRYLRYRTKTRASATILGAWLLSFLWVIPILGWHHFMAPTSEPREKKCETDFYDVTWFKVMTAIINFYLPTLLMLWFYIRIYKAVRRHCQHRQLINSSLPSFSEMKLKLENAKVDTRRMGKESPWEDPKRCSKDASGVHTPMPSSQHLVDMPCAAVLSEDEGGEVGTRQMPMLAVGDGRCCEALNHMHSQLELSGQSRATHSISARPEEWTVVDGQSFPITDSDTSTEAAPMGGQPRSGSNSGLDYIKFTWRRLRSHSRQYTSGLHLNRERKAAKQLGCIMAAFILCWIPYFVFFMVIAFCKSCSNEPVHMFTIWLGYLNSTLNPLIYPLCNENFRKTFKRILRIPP
T1 sequence (Q9JI35 whole entry): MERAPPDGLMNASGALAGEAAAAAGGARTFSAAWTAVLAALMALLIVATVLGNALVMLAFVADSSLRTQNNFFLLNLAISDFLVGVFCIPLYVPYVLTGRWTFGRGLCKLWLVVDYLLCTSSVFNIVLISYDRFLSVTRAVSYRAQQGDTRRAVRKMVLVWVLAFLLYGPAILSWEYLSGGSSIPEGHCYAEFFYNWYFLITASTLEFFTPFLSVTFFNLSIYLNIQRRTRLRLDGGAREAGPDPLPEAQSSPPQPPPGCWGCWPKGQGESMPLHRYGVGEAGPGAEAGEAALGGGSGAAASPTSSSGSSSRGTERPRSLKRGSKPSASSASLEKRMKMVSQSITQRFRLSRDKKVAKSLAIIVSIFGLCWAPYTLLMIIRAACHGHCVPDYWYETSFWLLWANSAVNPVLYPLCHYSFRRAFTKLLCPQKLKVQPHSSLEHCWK
T3 sequence (P25021 whole entry): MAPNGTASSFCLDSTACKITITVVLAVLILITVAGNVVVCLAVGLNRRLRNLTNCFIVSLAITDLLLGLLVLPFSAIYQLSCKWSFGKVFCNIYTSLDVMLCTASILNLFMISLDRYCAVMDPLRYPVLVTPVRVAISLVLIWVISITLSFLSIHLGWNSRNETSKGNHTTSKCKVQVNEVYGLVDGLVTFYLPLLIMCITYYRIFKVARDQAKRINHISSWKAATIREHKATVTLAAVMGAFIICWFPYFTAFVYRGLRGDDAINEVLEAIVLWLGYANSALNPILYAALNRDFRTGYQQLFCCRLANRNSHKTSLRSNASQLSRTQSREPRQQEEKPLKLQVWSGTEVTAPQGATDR
Chain of Histamine H3 receptor (Cavia porcellus) (Q9JI35 whole entry): as the sequence (Q9JI35 whole entry) above

C[C@@H](N)Cc1c[nH]cn1
pD2 [1]: 7.8

N=C(N)SCCc1c[nH]cn1
pD2 [2]: 8.1

NCCCCCCCCc1cnc[nH]1
Kb [3]: 1 µM | Ki [4]: 2.51 µM | Ki [5]: 31.6 µM

NCc1c[nH]cn1
Kb [3]: > 1000 µM | Ki [4]: > 1000 µM | Ki [5]: > 1000 µM

NCCCCCCc1cnc[nH]1
Kb [3]: 0.0158 µM | Ki [4]: 126 µM | Ki [5]: 200 µM

N=C(N)SCCCc1c[nH]cn1
Kb [6]: 0.01 µM

NCCCCCCCCCCc1c[nH]cn1
Kb [3]: 1 µM | Ki [4]: 0.631 µM | Ki [5]: 20 µM

NCCCCc1c[nH]cn1 [IMBUTAMINE]
Kb [3]: 0.02 µM | Ki [7]: 398 µM | Ki [8]: 794 µM

NCCCCCc1c[nH]cn1 [IMPENTAMINE]
Kb [3]: 0.00398 µM | Ki [4]: 126 µM | Ki [5]: 251 µM

NCCCc1c[nH]cn1 [HOMOHISTAMINE]
Kb [3]: 1.26 µM | Ki [4]: > 1000 µM | Ki [5]: > 1000 µM

NCCc1c[nH]cn1
pD2 [9]: 6.2

— ChEMBL document CHEMBL1128733 (J Med Chem, 1995)
